What is called Emax is the maximal effect, on the per cent scale that the assay sets.

Structures are written as SMILES. The source made the active and inactive calls. The rule behind the calls is not given here.

In assay [1] the test system is Stomach. Nature of the assay: Inhibition of electrical field stimulation-induced neurogenic contractions in New Zealand white rabbit gastric fundus smooth muscle. The assay is classed as functional.
Assay [2] concerns Stomach. Kind of assay: Inhibition of neostigmine-induced neurogenic contractions in New Zealand white rabbit gastric fundus smooth muscle. The assay is classed as functional, tissue-based. As to conditions: Oryctolagus cuniculus. The essentials:
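Longitudinal gastric fundus strips (about 15–20 mm × 2 mm) from New Zealand white rabbits (2.5–3 kg), taken after i.v. pentobarbital. Strips were held in Krebs–Henseleit organ baths at 1 g basal tension and equilibrated 60 min. Contractions were evoked by electrical field stimulation through platinum electrodes (1 ms pulses, 60 V, 8 Hz) with neostigmine 10^-6 M. Compounds were dissolved in DMSO.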

The subject of assay [3] is Stomach. Nature of the assay: Myorelaxant activity against noradrenaline-induced contractions in New Zealand white rabbit gastric fundus smooth muscle. The format is functional, Oryctolagus cuniculus. The essentials: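 Longitudinal fundus strips (15-20 mm x 2 mm) were equilibrated 60 min at 1 g basal tension in Krebs-Henseleit solution, with the solution changed every 15 min. L-NAME 10^-4 M and indomethacin 10^-5 M were added 20 min before precontraction. Strips were precontracted with noradrenaline 10^-5 M. Compounds in DMSO were added cumulatively, each step after a plateau. pD2 and Em (at 3 x 10^-4 M) are mean ± S.E., n = 6.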

Assay [4] relates to Stomach. Nature of the assay: Myorelaxant activity against noradrenaline-induced contractions in New Zealand white rabbit gastric fundus smooth muscle in presence of glibenclamide. The format is functional, tissue-based. As to conditions: Oryctolagus cuniculus.
Assay [5] has as its system Stomach. Kind of assay: Reversal of inhibition of electrical field stimulation-induced neurogenic contractions in New Zealand white rabbit gastric fundus smooth muscle in presence of glibenclamide. The assay is classed as functional, Oryctolagus cuniculus.

`CN1[C@@H]2CC[C@H]1CC(OC(=O)[C@H](CO)c1ccccc1)C2` (some centres undefined): the result in assay [1] (Oryctolagus cuniculus) and in assay [2] was Active.
`CC(N/C(=N\C#N)Nc1ccncc1)C(C)(C)C` (centres undefined) [PINACIDIL ANHYDROUS]: the results for the pD2 in assay [1] and in assay [3] were 7.49 and 5.03, respectively. Further, the maximal effect (Emax) in assay [1] (Oryctolagus cuniculus, Stomach) amounted to 76.3%; in assay [3] (Oryctolagus cuniculus, Stomach), 71.2%. Besides, the result in assay [4] was Active. In addition, the “inhibition (INH)” value in assay [5] is given as 32.18%.
Turning to `NC1=N[C@H](O)[C@H]2[C@H]3O[C@]4(O)O[C@@H]([C@@H](O)[C@@]2(N1)[C@@H]4O)[C@]3(O)CO`, the result in assay [1] (Oryctolagus cuniculus) was Active.

These data come from ChEMBL document CHEMBL1149791, “Evaluation of myorelaxant activity of 7-substituted hexahydroquinoline derivatives in isolated rabbit gastric fundus” (2008).
